# ChEMBL document CHEMBL4130355, “Development of a series of novel 4-anlinoquinazoline derivatives possessing quinazoline skeleton: Design, synthesis, EGFR kinase inhibitory efficacy, and evaluation of anticancer activities in vitro” (Eur J Med Chem, 2017)
# Columns and labels:
# [1] = system: A549; experiment: Antiproliferative activity against human A549 cells at 0.1 uM after 24 hrs by MTT assay relative to control; type: functional
# How it was run: (§1)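 MTT assay in triplicate wells. Cells (2 × 10^3/well) were attached 24 h, then treated at 0.1, 1, 10, 50 or 100 µM for 24, 48 or 72 h. MTT added for 4 h, SDS solubilisation, absorbance at 570/650 nm. Inhibition = 1 − (OD treated − blank)/(OD control − blank). Reported as mean ± SD of three independent experiments.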
# [2] = system: A549; experiment: Antiproliferative activity against human A549 cells after 72 hrs by MTT assay; type: functional, cell-based; details: A549, 72 h
# [3] = system: A549; experiment: Antiproliferative activity against human A549 cells at 0.1 uM after 48 hrs by MTT assay relative to control; type: functional; how it was run: as §1
# [4] = system: HepG2; experiment: Cell cycle arrest in human HepG2 assessed as accumulation at S phase at 2.5 uM after 48 hrs by propidium iodide-staining based flow cytometry (reference value: 21.46%); type: functional
# How it was run: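 HepG2 cells at 5.0 × 10^5/well were grown 24 h, then treated at 0, 2.5, 5.0 or 10.0 µM for 48 h alongside medium-only wells. Cells fixed in 70% ice-cold ethanol for ≥24 h, treated with RNase A at 37 °C for 30 min, then stained with propidium iodide for 30 min at 4 °C in the dark. DNA content read by flow cytometry. Average of at least three experiments.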
# [5] = system: HepG2; experiment: Induction of apoptosis in human HepG2 cells assessed as early apoptotic cells at 10 uM after 48 hrs by Annexin V-FITC/propidium iodide double staining-based flow cytometry (reference value: 8.7%); type: functional
# [6] = system: HepG2; experiment: Induction of apoptosis in human HepG2 cells assessed as caspase-3 activity at 2.5 uM after 48 hrs by colorimetric assay relative to control; type: functional
# How it was run: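 After 48 h treatment, HepG2 were rinsed in ice-cold PBS and lysed 1–1.5 h on ice in buffer with 1% DTT. Lysate was spun at 10,000×g for 1 min at 4 °C; supernatant protein was measured by Bradford. Supernatant was mixed with 2× reaction buffer (1% DTT) plus caspase-3 chromogenic peptide substrate, held 4 h at 37 °C, and read at 405 nm.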
smiles,measurement,setting,value
COc1cc2c(Nc3ccc(C#N)cc3)ncnc2cc1OCCCN1CCC(c2ccccc2)CC1,Activity,[1],0.8%
same,IC50,[2],9.5 µM
same,Activity,[3],1.3%
same,Activity,[4],22.44%
same,Activity,[5],98.6%
same,Activity,[6],138%
